Source: PMC2800315 (Japanese Journal of Clinical Oncology, 2009)

Key:
[1] = Safety and tolerability, adverse events; format: in vivo, Japanese patients
Summary of the method: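 Open-label 3+3 dose escalation with daily oral dosing up to 10 mg/day in 28-day cycles. Adverse events monitored throughout and graded by NCI CTCAE v3.0, recorded until 28 days after stopping. DLT: grade ≥3 haematologic or non-haematologic event, or grade ≥3 lab abnormality, within the first 4 weeks and suspected drug-related. Antiemetic and anti-hyperlipidaemia therapy allowed.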

advanced solid tumors = test: Tumor response according to RECIST; format: in vivo, Japanese patients
Summary of the method: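 Patients had ≥1 measurable lesion and took continuous once-daily oral dosing in 28-day cycles, continued until progression. Tumour assessed by RECIST every 2 months and at study end. Outcomes summarised descriptively.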

esophagogastric cancer = settings: one esophagogastric cancer patient, daily dose of 5 mg; cited from earlier work
[2] = 2.5 mg/day (n = 3), G1/2, all courses
[3] = 2.5 mg/day (n = 3), G3/4, all courses
[4] = 5 mg/day (n = 3), G1/2, all courses
[5] = 5 mg/day (n = 3), G3/4, all courses
[6] = 10 mg/day (n = 3), G1/2, all courses
[7] = 10 mg/day (n = 3), G3/4, all courses
[8] = Total, all doses and grades, all courses
[9] = one patient with esophageal carcinoma, 10 mg/day, day 58

SMILES: CO[C@H]1C[C@@H]2CC[C@@H](C)[C@@](O)(O2)C(=O)C(=O)N2CCCC[C@H]2C(=O)O[C@H]([C@H](C)C[C@@H]2CC[C@@H](OCCO)[C@H](OC)C2)CC(=O)[C@H](C)/C=C(\C)[C@@H](O)[C@@H](OC)C(=O)[C@H](C)C[C@H](C)/C=C/C=C/C=C/1C [RAD001, everolimus]
- Number of patients with adverse event: Anemia [1, 2]: 0
- Number of patients with adverse event: Anorexia [1, 2]: 1
- Number of patients with adverse event: Diarrhea [1, 2]: 0
- Number of patients with adverse event: Elevated ALT or AST [1, 2]: 2
- Number of patients with adverse event: Fatigue [1, 2]: 0
- Number of patients with adverse event: Glucose tolerance impaired [1, 2]: 0
- Number of patients with adverse event: Hemorrhage [1, 2]: 0
- Number of patients with adverse event: Hyperglycemia [1, 2]: 0
- Number of patients with adverse event: Hypertension [1, 2]: 1
- Number of patients with adverse event: Leukopenia [1, 2]: 1
- Number of patients with adverse event: Mucosal inflammation [1, 2]: 0
- Number of patients with adverse event: Nausea [1, 2]: 1
- Number of patients with adverse event: Neutropenia [1, 2]: 1
- Number of patients with adverse event: Pneumonitis [1, 2]: 0
- Number of patients with adverse event: Rash [1, 2]: 0
- Number of patients with adverse event: Stomatitis [1, 2]: 1
- Number of patients with adverse event: Thrombocytopenia [1, 2]: 0
- Number of patients with adverse event: Weight decreased [1, 2]: 1
- Number of patients with adverse event: Anemia [1, 3]: 0
- Number of patients with adverse event: Anorexia [1, 3]: 0
- Number of patients with adverse event: Diarrhea [1, 3]: 0
- Number of patients with adverse event: Elevated ALT or AST [1, 3]: 0
- Number of patients with adverse event: Fatigue [1, 3]: 0
- Number of patients with adverse event: Glucose tolerance impaired [1, 3]: 0
- Number of patients with adverse event: Hemorrhage [1, 3]: 0
- Number of patients with adverse event: Hyperglycemia [1, 3]: 0
- Number of patients with adverse event: Hypertension [1, 3]: 0
- Number of patients with adverse event: Leukopenia [1, 3]: 0
- Number of patients with adverse event: Mucosal inflammation [1, 3]: 0
- Number of patients with adverse event: Nausea [1, 3]: 0
- Number of patients with adverse event: Neutropenia [1, 3]: 0
- Number of patients with adverse event: Pneumonitis [1, 3]: 0
- Number of patients with adverse event: Rash [1, 3]: 0
- Number of patients with adverse event: Stomatitis [1, 3]: 0
- Number of patients with adverse event: Thrombocytopenia [1, 3]: 0
- Number of patients with adverse event: Weight decreased [1, 3]: 0
- Number of patients with adverse event: Anemia [1, 4]: 0
- Number of patients with adverse event: Anorexia [1, 4]: 2
- Number of patients with adverse event: Diarrhea [1, 4]: 2
- Number of patients with adverse event: Elevated ALT or AST [1, 4]: 0
- Number of patients with adverse event: Fatigue [1, 4]: 1
- Number of patients with adverse event: Glucose tolerance impaired [1, 4]: 1
- Number of patients with adverse event: Hemorrhage [1, 4]: 0
- Number of patients with adverse event: Hyperglycemia [1, 4]: 0
- Number of patients with adverse event: Hypertension [1, 4]: 0
- Number of patients with adverse event: Leukopenia [1, 4]: 2
- Number of patients with adverse event: Mucosal inflammation [1, 4]: 0
- Number of patients with adverse event: Nausea [1, 4]: 0
- Number of patients with adverse event: Neutropenia [1, 4]: 0
- Number of patients with adverse event: Pneumonitis [1, 4]: 1
- Number of patients with adverse event: Rash [1, 4]: 1
- Number of patients with adverse event: Stomatitis [1, 4]: 0
- Number of patients with adverse event: Thrombocytopenia [1, 4]: 2
- Number of patients with adverse event: Weight decreased [1, 4]: 0
- Number of patients with adverse event: Anemia [1, 5]: 0
- Number of patients with adverse event: Anorexia [1, 5]: 0
- Number of patients with adverse event: Diarrhea [1, 5]: 0
- Number of patients with adverse event: Elevated ALT or AST [1, 5]: 0
- Number of patients with adverse event: Fatigue [1, 5]: 0
- Number of patients with adverse event: Glucose tolerance impaired [1, 5]: 0
- Number of patients with adverse event: Hemorrhage [1, 5]: 0
- Number of patients with adverse event: Hyperglycemia [1, 5]: 0
- Number of patients with adverse event: Hypertension [1, 5]: 0
- Number of patients with adverse event: Leukopenia [1, 5]: 0
- Number of patients with adverse event: Mucosal inflammation [1, 5]: 0
- Number of patients with adverse event: Nausea [1, 5]: 0
- Number of patients with adverse event: Neutropenia [1, 5]: 0
- Number of patients with adverse event: Pneumonitis [1, 5]: 0
- Number of patients with adverse event: Rash [1, 5]: 0
- Number of patients with adverse event: Stomatitis [1, 5]: 0
- Number of patients with adverse event: Thrombocytopenia [1, 5]: 0
- Number of patients with adverse event: Weight decreased [1, 5]: 0
- Number of patients with adverse event: Anemia [1, 6]: 1
- Number of patients with adverse event: Anorexia [1, 6]: 1
- Number of patients with adverse event: Diarrhea [1, 6]: 0
- Number of patients with adverse event: Elevated ALT or AST [1, 6]: 0
- Number of patients with adverse event: Fatigue [1, 6]: 0
- Number of patients with adverse event: Glucose tolerance impaired [1, 6]: 0
- Number of patients with adverse event: Hemorrhage [1, 6]: 0
- Number of patients with adverse event: Hyperglycemia [1, 6]: 0
- Number of patients with adverse event: Hypertension [1, 6]: 0
- Number of patients with adverse event: Leukopenia [1, 6]: 0
- Number of patients with adverse event: Mucosal inflammation [1, 6]: 2
- Number of patients with adverse event: Nausea [1, 6]: 1
- Number of patients with adverse event: Neutropenia [1, 6]: 0
- Number of patients with adverse event: Pneumonitis [1, 6]: 0
- Number of patients with adverse event: Rash [1, 6]: 3
- Number of patients with adverse event: Stomatitis [1, 6]: 0
- Number of patients with adverse event: Thrombocytopenia [1, 6]: 3
- Number of patients with adverse event: Weight decreased [1, 6]: 1
- Number of patients with adverse event: Anemia [1, 7]: 0
- Number of patients with adverse event: Anorexia [1, 7]: 0
- Number of patients with adverse event: Diarrhea [1, 7]: 0
- Number of patients with adverse event: Elevated ALT or AST [1, 7]: 0
- Number of patients with adverse event: Fatigue [1, 7]: 1
- Number of patients with adverse event: Glucose tolerance impaired [1, 7]: 0
- Number of patients with adverse event: Hemorrhage [1, 7]: 1
- Number of patients with adverse event: Hyperglycemia [1, 7]: 1
- Number of patients with adverse event: Hypertension [1, 7]: 0
- Number of patients with adverse event: Leukopenia [1, 7]: 0
- Number of patients with adverse event: Mucosal inflammation [1, 7]: 0
- Number of patients with adverse event: Nausea [1, 7]: 0
- Number of patients with adverse event: Neutropenia [1, 7]: 0
- Number of patients with adverse event: Pneumonitis [1, 7]: 0
- Number of patients with adverse event: Rash [1, 7]: 0
- Number of patients with adverse event: Stomatitis [1, 7]: 1
- Number of patients with adverse event: Thrombocytopenia [1, 7]: 0
- Number of patients with adverse event: Weight decreased [1, 7]: 0
- Dosage recommended for further development ([1]; Japanese patients with advanced solid malignancies): 10 mg/day
- Number of patients with adverse event: Anemia [1, 8]: 1
- Number of patients with adverse event: Anorexia [1, 8]: 4
- Number of patients with adverse event: Diarrhea [1, 8]: 2
- Number of patients with adverse event: Elevated ALT or AST [1, 8]: 2
- Number of patients with adverse event: Fatigue [1, 8]: 2
- Number of patients with adverse event: Glucose tolerance impaired [1, 8]: 1
- Number of patients with adverse event: Hemorrhage [1, 8]: 1
- Number of patients with adverse event: Hyperglycemia [1, 8]: 1
- Number of patients with adverse event: Hypertension [1, 8]: 1
- Number of patients with adverse event: Leukopenia [1, 8]: 3
- Number of patients with adverse event: Mucosal inflammation [1, 8]: 2
- Number of patients with adverse event: Nausea [1, 8]: 2
- Number of patients with adverse event: Neutropenia [1, 8]: 1
- Number of patients with adverse event: Pneumonitis [1, 8]: 1
- Number of patients with adverse event: Rash [1, 8]: 4
- Number of patients with adverse event: Stomatitis [1, 8]: 2
- Number of patients with adverse event: Thrombocytopenia [1, 8]: 5
- Number of patients with adverse event: Weight decreased [1, 8]: 2
- Hyperlipidemia ([1]; all cohorts): not observed
- Dose-limiting toxicities (DLTs) ([1]; first cycle of treatment (28 days), 2.5, 5.0 or 10.0 mg/day): not observed
- Pneumonitis, grade ([1]; one patient with colon cancer, 5 mg/day, after 142 days of therapy): grade 2
- Hyperglycemia, grade ([1]; one patient with colorectal cancer, 10 mg/day, day 98): Grade 3
- Fatigue, grade [1, 9]: Grade 3
- Stomatitis, grade [1, 9]: Grade 3
- Anorexia, all grades, patients ([1]; overall, nine patients): 44%
- Leukopenia, all grades, patients ([1]; overall, nine patients): 33%
- Rash, all grades, patients ([1]; overall, nine patients): 44%
- Thrombocytopenia, all grades, patients ([1]; overall, nine patients): 56%
- Patients with marked tumor shrinkage (advanced solid tumors; daily dose of 10 mg, esophageal and gastric cancer): two of three
- Duration of partial response (advanced solid tumors; patient with gastric adenocarcinoma and liver metastases, 10 mg/day): > 4 months
- Tumor response (esophagogastric cancer): partial response
